In ChEMBL document CHEMBL2440039, “Synthesis and pharmacological evaluation of novel N-aryl-3,4-dihydro-1'H-spiro[chromene-2,4'-piperidine]-1'-carboxamides as TRPM8 antagonists” (Bioorg Med Chem, 2013):

Columns and labels:
[1] = Metabolic stability in Beagle dog liver microsomes assessed as compound remaining at 1 uM after 60 mins by LC/MS/MS analysis; format: ADME, Canis lupus familiaris, Microsome; details: read-out: Stability
How it was run: (§1)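 Liver microsomes (1.0 mg/mL protein) from male CD1 mouse, Wistar rat, Beagle dog, Cynomolgus monkey, or pooled human. Test item 1.0 µM in KH2PO4 buffer pH 7.4 with 2.0 mM NADPH (final) at 37 °C for 60 min, stopped with TBME. Extract read by LC/MS/MS as area ratio to internal standard. Percent remaining is 60 min relative to 0 min.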

[2] = Metabolic stability in human liver microsomes assessed as compound remaining at 1 uM after 60 mins by LC/MS/MS analysis; format: ADME, Microsome; details: read-out: Stability; how it was run: as §1
Mus musculus [3] = experiment: Inhibition of oxaliplatin-induced peripheral neuropathic pain in po dosed acetone spray-induced cold allodynia C57/BL6 mouse model assessed as inhibition of nocifensive paw licking behavior; format: functional, organism-based
How it was run: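 Male C57/BL6 mice (20–30 g) given oxaliplatin 3 mg/kg ip in 5% glucose and tested for cold allodynia 3 days later. Compound given po (3, 10, 30 mg/kg) 30 min before acetone spray, vehicle 0.5% MC. Nocifensive paw licking recorded. One-way ANOVA with Bonferroni test.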

Rattus norvegicus [4] = experiment: Inhibition of acetone spray-induced cold allodynia in Sprague-Dawley rat chronic constriction injury model at 10 mg/kg, po after 0.5 hrs; format: functional
How it was run: (§2)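 Male SD rats (160–200 g) with sciatic nerve chronic constriction injury under ketamine/xylazine, tested 7 days later at 21 ± 0.5 °C. Oral dose, vehicle 0.5% MC. Acetone 100 µl sprayed on ipsilateral paw, repeated 3–5 times at 5 min intervals. Flinches and licking counted over 2 min at 0, 0.5, 1, 2 and 3 h, scored clinically.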

[5] = biological target: Transient receptor potential cation channel subfamily M member 8 (Rattus norvegicus, UniProt Q8R455); experiment: Antagonist activity at rat TRPM8 by 45Ca2+ uptake assay
Transient receptor potential cation channel subfamily M member 8 (Rattus norvegicus, UniProt Q8R455), sequence (Q8R455 whole entry): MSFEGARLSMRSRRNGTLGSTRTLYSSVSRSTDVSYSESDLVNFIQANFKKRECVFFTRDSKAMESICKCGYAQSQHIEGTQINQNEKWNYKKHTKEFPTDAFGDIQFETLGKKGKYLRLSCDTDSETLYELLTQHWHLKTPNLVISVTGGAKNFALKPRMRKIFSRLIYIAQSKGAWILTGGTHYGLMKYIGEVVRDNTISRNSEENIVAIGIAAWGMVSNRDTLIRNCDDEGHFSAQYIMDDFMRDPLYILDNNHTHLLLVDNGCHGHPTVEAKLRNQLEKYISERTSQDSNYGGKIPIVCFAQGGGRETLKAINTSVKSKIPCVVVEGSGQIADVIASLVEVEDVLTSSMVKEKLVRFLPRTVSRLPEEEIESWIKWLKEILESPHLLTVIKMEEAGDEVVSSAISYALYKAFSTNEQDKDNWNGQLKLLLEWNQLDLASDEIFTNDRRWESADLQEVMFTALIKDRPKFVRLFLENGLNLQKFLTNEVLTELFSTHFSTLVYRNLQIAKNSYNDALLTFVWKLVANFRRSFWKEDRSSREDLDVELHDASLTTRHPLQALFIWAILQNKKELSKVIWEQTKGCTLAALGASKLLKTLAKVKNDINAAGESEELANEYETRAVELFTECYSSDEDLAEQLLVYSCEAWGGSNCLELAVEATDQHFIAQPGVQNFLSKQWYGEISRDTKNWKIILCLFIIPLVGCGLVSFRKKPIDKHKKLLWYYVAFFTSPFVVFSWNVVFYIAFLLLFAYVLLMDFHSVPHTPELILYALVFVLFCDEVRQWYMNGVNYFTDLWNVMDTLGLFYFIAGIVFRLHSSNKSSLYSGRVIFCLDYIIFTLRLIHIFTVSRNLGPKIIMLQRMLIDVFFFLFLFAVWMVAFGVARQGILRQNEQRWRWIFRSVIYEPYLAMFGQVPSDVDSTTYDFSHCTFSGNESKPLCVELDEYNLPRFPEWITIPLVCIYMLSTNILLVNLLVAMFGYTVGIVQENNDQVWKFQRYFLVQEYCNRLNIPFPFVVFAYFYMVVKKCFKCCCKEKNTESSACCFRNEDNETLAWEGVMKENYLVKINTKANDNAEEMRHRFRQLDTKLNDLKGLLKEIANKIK

[6] = biological target: Transient receptor potential cation channel subfamily V member 4 (Homo sapiens) (UniProt Q9HBA0); experiment: Antagonist activity at human TRPV4 expressed in CHO cells assessed as inhibition of 4alphaPDD-induced 45Ca2+ uptake at 1 uM incubated for 10 mins prior to 4alphaPDD-challenge measured after 2 to 5 mins by liquid scintillation counting analysis; format: cell-based
Transient receptor potential cation channel subfamily V member 4 (Homo sapiens), sequence (Q9HBA0 whole entry): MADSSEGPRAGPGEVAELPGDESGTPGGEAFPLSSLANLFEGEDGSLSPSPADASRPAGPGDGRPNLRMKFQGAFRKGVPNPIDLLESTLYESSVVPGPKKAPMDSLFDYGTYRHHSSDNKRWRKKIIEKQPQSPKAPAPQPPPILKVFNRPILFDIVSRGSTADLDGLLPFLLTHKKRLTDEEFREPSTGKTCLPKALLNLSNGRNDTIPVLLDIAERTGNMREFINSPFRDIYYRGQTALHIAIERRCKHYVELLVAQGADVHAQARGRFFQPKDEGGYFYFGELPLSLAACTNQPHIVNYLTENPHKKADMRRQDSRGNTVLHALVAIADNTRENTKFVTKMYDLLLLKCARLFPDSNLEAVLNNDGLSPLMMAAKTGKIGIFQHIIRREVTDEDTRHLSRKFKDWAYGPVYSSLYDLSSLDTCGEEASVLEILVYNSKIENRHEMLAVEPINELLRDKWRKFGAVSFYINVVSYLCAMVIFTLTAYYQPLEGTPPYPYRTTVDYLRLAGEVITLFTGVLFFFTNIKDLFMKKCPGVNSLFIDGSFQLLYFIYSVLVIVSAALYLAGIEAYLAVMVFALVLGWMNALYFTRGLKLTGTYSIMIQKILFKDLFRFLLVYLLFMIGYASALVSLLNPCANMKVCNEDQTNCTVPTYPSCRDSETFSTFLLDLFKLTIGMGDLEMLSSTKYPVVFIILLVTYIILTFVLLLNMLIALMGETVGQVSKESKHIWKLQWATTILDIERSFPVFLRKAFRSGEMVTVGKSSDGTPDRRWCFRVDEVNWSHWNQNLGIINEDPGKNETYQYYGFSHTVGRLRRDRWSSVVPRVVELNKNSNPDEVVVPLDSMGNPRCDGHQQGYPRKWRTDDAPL
How it was run: (§3)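 CHO cells stably expressing human TRPA1, TRPV1, TRPV3 or TRPV4. Temperature 30 °C for TRPV1, 32 °C for TRPV3, 25 °C for TRPV4 and TRPA1. Compound preincubated 10 min, then 45Ca2+ (5 µCi/mL final) and agonist added. Wash after 2–5 min, lyse, scintillation count. TRPV1 IC50 from six-point curves in at least two experiments. TRPA1, TRPV3 and TRPV4 run in duplicate as % inhibition at 1.0 µM.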

[7] = Metabolic stability in Wistar rat liver microsomes assessed as compound remaining at 1 uM after 60 mins by LC/MS/MS analysis; format: ADME, Microsome; details: read-out: Stability; how it was run: as §1
Rattus norvegicus [8] = experiment: AUC (0 to t) in Sprague-Dawley rat at 10 mg/kg, po; format: ADME, organism-based, Plasma; parameters: dose 10 mg/kg, route oral; details: in vivo
How it was run: (§4)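 Male SD rats (180–220 g, n=3), fasted overnight, single oral gavage dose as suspension in 1% Tween 80 / 0.5% w/v methyl cellulose in water. Blood (K2EDTA) drawn 0.5–24 h post dose. Plasma taken by liquid–liquid extraction with internal standard and measured by achiral LC/MS/MS. Values given as mean ± SD.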

[9] = Metabolic stability in cynomolgus monkey liver microsomes assessed as compound remaining at 1 uM after 60 mins by LC/MS/MS analysis; format: ADME, Macaca fascicularis, Microsome; details: read-out: Stability; how it was run: as §1
Rattus norvegicus [10] = experiment: Inhibition of acetone spray-induced cold allodynia in Sprague-Dawley rat chronic constriction injury model at 10 mg/kg, po after 1 hr; format: functional; how it was run: as §2
[11] = Tmax in Sprague-Dawley rat at 10 mg/kg, po; format: ADME, organism-based; parameters: dose 10 mg/kg, route oral; details: in vivo; how it was run: as §4
Mus musculus [12] = experiment: Inhibition of oxaliplatin-induced peripheral neuropathic pain in acetone spray-induced cold allodynia C57/BL6 mouse model assessed as inhibition of nocifensive paw licking behavior at 30 mg/kg, po; format: functional
How it was run: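 Male C57/BL6 mice (20–30 g) received oxaliplatin (3 mg/kg ip, in 5% glucose, 10 ml/kg) and were tested for cold allodynia 3 days later. Compound was dosed po 30 min before acetone spray, with 0.5% MC as vehicle. Nocifensive paw licking/flicking was scored. Analysis was one-way ANOVA with Bonferroni versus vehicle.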

[13] = Metabolic stability in CD-1 mouse liver microsomes assessed as compound remaining at 1 uM after 60 mins by LC/MS/MS analysis; format: ADME, Microsome; details: read-out: Stability; how it was run: as §1
[14] = biological target: Transient receptor potential cation channel subfamily V member 1 (Homo sapiens, UniProt Q8NER1); experiment: Antagonist activity at human TRPV1 expressed in CHO cells assessed as inhibition of capsaicin-induced 45Ca2+ uptake incubated for 10 mins prior to capsaicin-challenge measured after 2 to 5 mins by liquid scintillation counting analysis; format: cell-based; how it was run: as §3
Transient receptor potential cation channel subfamily V member 1, sequence (Q8NER1 whole entry): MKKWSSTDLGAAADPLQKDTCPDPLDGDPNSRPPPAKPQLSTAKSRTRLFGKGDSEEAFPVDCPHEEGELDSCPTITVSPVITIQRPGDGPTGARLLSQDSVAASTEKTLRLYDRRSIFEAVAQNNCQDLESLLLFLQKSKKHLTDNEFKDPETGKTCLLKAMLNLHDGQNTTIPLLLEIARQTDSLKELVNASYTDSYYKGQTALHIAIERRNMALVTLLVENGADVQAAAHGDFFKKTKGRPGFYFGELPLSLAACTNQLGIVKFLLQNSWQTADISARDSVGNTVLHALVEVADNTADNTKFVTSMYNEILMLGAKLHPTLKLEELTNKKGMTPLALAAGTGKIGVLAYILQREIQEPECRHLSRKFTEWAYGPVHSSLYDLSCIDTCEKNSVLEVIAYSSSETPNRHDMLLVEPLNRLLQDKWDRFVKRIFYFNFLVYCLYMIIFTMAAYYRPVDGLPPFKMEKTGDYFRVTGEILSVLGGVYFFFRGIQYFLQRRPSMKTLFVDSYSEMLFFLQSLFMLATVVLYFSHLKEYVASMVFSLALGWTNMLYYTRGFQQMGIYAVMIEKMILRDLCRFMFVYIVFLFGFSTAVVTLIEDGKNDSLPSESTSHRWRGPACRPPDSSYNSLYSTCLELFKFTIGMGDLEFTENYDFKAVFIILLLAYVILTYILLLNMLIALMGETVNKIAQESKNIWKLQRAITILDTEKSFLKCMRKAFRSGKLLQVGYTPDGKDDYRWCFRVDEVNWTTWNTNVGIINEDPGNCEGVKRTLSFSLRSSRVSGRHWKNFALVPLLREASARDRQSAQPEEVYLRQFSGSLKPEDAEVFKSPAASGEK

[15] = biological target: Transient receptor potential cation channel subfamily M member 8 (Homo sapiens, UniProt Q7Z2W7); experiment: Antagonist activity at human TRPM8 expressed in CHO cells assessed as inhibition of icilin-induced 45Ca2+ uptake incubated for 10 mins prior to icilin-challenge measured after 4 mins by liquid scintillation counting analysis; format: cell-based
Transient receptor potential cation channel subfamily M member 8 (Homo sapiens, UniProt Q7Z2W7), sequence (Q7Z2W7 whole entry): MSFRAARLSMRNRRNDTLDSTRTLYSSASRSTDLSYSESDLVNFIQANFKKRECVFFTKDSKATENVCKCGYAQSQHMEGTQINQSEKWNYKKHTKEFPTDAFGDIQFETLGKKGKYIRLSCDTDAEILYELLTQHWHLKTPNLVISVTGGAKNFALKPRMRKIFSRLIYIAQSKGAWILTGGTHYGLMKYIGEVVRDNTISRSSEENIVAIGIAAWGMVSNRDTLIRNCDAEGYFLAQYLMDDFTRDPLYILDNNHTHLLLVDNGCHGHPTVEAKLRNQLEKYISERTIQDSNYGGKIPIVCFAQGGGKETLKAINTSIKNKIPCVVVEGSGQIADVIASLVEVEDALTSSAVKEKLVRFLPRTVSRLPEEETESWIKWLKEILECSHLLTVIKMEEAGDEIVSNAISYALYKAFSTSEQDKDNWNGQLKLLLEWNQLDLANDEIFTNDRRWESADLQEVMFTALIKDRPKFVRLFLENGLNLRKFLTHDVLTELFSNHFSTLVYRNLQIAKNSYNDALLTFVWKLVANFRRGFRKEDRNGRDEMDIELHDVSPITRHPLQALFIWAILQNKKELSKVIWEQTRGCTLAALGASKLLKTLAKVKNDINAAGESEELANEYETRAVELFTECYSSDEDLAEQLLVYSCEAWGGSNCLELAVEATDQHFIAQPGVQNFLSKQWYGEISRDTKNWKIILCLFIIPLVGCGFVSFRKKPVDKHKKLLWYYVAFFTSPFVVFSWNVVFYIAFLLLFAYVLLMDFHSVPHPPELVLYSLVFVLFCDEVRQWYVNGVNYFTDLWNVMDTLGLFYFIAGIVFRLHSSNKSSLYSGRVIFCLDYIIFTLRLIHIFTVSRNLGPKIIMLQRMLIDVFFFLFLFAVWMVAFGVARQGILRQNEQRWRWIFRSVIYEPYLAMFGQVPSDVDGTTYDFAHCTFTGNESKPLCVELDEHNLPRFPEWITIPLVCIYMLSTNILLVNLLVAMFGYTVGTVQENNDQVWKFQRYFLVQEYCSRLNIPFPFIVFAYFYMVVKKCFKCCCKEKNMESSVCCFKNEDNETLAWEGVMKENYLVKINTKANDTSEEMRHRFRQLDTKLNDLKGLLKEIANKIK
How it was run: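 CHO cells stably expressing human TRPM8 in DMEM F-12 with 10% FBS and G418, seeded overnight. Assay buffer is DMEM F12 with 0.1% BSA and 1.8 mM CaCl2, run at 25 °C. Compound added 10 min before 45Ca2+ (5 µCi/mL final) and icilin. Wash after 4 min, lyse, count cpm. IC50 from six-point curves by nonlinear regression, at least two independent experiments.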

Mus musculus [16] = experiment: Inhibition of icilin-induced wet dog shakes in C57/BL6 mouse at 30 mg/kg, po administered 30 mins prior to icilin-challenge measured for 30 mins; format: functional
How it was run: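 Male C57/BL6 mice (20–30 g) acclimatized in a bell jar 10 min daily for 3 days. Icilin 30 mg/kg ip in 20% DMSO / 1% Tween 80. Compound given po 30 min before icilin, vehicle 0.5% MC. Wet dog shakes counted for 30 min after icilin. One-way ANOVA with Bonferroni test.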

[17] = Cmax in Sprague-Dawley rat at 10 mg/kg, po; format: ADME, organism-based; parameters: dose 10 mg/kg, route oral; details: in vivo; how it was run: as §4
Rattus norvegicus [18] = experiment: Drug uptake in Sprague-Dawley rat at 10 mg/kg, po up to 8 hrs; format: ADME, organism-based; parameters: dose 10 mg/kg, route oral; details: in vivo; how it was run: as §4
Rattus norvegicus [19] = experiment: Inhibition of acetone spray-induced cold allodynia in Sprague-Dawley rat chronic constriction injury model at 10 mg/kg, po after 3 hrs; format: functional; how it was run: as §2
[20] = biological target: T1, Transient receptor potential cation channel subfamily V member 3 (Homo sapiens) (UniProt Q8NET8); experiment: Antagonist activity at human TRPV3 expressed in CHO cells assessed as inhibition of 2APB-induced 45Ca2+ uptake at 1 uM incubated for 10 mins prior to 2APB-challenge measured after 2 to 5 mins by liquid scintillation counting analysis; format: cell-based; how it was run: as §3
T1 sequence (whole entry): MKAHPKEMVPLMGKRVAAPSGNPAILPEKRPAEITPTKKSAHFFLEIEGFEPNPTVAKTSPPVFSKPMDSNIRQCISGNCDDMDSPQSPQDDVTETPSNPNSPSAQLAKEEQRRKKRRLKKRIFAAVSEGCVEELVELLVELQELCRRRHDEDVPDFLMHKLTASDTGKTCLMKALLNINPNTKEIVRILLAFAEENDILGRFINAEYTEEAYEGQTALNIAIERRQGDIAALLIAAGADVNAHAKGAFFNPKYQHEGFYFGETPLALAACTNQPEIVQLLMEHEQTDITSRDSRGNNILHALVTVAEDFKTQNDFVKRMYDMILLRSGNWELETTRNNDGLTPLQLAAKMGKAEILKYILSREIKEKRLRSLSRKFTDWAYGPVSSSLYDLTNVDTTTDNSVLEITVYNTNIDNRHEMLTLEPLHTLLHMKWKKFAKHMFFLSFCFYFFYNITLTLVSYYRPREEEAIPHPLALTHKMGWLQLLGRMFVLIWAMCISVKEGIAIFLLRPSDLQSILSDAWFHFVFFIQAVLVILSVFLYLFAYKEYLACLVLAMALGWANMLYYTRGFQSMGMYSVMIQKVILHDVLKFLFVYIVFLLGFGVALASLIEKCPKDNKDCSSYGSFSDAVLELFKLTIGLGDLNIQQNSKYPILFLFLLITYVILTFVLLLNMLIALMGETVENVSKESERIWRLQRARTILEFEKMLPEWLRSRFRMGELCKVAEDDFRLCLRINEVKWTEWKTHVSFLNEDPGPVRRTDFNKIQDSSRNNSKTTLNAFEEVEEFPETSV

[21] = biological target: Transient receptor potential cation channel subfamily A member 1 (Homo sapiens) (UniProt O75762); experiment: Antagonist activity at human TRPA1 expressed in CHO cells assessed as inhibition of allyl isothiocyanate-induced 45Ca2+ uptake at 1 uM incubated for 10 mins prior to allyl isothiocyanate-challenge measured after 2 to 5 mins by liquid scintillation counting analysis; format: cell-based; how it was run: as §3
Transient receptor potential cation channel subfamily A member 1 (Homo sapiens), sequence (O75762 whole entry): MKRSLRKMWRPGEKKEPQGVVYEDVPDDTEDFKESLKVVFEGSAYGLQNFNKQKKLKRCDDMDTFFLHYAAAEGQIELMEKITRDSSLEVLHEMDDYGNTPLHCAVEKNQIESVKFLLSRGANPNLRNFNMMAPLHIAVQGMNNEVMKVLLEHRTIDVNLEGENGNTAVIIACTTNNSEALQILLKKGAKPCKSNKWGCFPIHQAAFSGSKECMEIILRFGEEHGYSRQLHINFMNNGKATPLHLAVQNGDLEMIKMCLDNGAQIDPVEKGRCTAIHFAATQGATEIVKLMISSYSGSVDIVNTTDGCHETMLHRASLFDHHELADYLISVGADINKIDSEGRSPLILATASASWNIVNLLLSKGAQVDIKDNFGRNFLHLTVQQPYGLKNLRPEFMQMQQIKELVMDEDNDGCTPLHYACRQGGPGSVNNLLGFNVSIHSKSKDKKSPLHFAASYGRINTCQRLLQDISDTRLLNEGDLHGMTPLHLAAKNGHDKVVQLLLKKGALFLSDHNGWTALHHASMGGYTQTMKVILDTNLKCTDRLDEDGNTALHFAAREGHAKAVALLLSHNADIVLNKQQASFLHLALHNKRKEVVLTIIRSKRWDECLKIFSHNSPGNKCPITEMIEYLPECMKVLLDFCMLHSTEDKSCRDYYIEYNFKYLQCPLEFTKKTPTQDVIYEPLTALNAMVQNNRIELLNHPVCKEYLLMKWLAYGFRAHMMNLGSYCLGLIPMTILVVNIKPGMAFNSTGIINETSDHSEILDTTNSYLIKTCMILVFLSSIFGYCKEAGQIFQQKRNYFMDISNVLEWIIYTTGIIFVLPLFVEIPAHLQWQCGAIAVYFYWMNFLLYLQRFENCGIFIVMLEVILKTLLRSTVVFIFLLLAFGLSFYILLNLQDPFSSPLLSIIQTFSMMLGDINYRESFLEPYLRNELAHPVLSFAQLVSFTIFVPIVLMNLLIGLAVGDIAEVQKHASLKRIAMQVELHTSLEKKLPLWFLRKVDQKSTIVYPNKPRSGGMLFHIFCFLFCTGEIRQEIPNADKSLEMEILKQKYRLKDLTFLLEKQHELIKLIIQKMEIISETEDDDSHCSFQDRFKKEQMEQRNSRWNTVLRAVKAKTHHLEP

Rattus norvegicus [22] = experiment: Inhibition of acetone spray-induced cold allodynia in Sprague-Dawley rat chronic constriction injury model at 10 mg/kg, po after 2 hrs; format: functional; how it was run: as §2

- remaining at 1 h, 1 µM [1]: 42%
- remaining at 1 h, 1 µM [2]: 67%
- IC50 [5]: 16.5 nM
- inhibition [6]: 38.8%
- remaining at 1 h, 1 µM [7]: 79%
- AUCt (Rattus norvegicus [8]): 4980 ng·h/mL
- remaining at 1 h, 1 µM [9]: 72%
- Tmax [11]: 1 h
- remaining at 1 h, 1 µM [13]: 81%
- IC50 [14]: > 1000 nM
- IC50 [15]: 8.9 nM
- Cmax [17]: 1090 ng/mL
- Drug uptake (Rattus norvegicus [18]): Active
- inhibition [20]: 27.7%
- inhibition [21]: 23.5%
Compound: O=C(Nc1ccc(OC(F)(F)F)cc1)N1CCC2(CC1)C[C@@H](O)c1cccc(Cl)c1O2
- inhibition (Mus musculus [3]): Dose-dependent effect
- Efficacy (Rattus norvegicus [4]): 39%
- Efficacy (Rattus norvegicus [10]): 66%
- Efficacy (Mus musculus [12]): 100%
- Efficacy (Mus musculus [16]): 72%
- Efficacy (Rattus norvegicus [19]): 65%
- Efficacy (Rattus norvegicus [22]): 74%
